Tested on: Japanese patients with T2DM
Assay: Clinical laboratory tests and vital signs, 7-day once-daily dosing
Format: in vivo, human
In short: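 Randomized, single-blind, placebo-controlled, parallel-group study in Japanese T2DM outpatients (HbA1c 6.9–10.5%, FPG ≥126 mg/dL, stable diet 4 weeks, age 20–74 y). Test compound 0.5, 1, 2.5 or 5 mg or placebo was given orally once daily for 7 days before breakfast. Safety set was all dosed patients. AEs were coded in MedDRA 12.1 and graded mild/moderate/severe, with drug relation judged by the investigator. Labs, vital signs, body weight and ECG were also recorded.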

CCOc1ccc(Cc2cc([C@@H]3S[C@H](CO)[C@@H](O)[C@H](O)[C@H]3O)c(OC)cc2C)cc1 [Luseogliflozin, (1S)-1,5-anhydro-1-[5-(4-ethoxybenzyl)-2-methoxy-4-methylphenyl]-1-thio-D-glucitol]
Cystatin C, change from baseline (0.5 mg OD, Day 1): -0.040 ± 0.018 mg/L
DBP, change from baseline (0.5 mg OD, Day 1): 3.0 ± 5.2 mmHg
Hematocrit, change from baseline (0.5 mg OD, Day 1): −1.14 ± 0.73%
SBP, change from baseline (0.5 mg OD, Day 1): −1.7 ± 6.0 mmHg
Serum calcium, change from baseline (0.5 mg OD, Day 1): -0.19 ± 0.12 mg/dL
Serum phosphorus, change from baseline (0.5 mg OD, Day 1): 0.30 ± 0.40 mg/dL
Urinary NAG, change from baseline (0.5 mg OD, Day 1): −0.31 ± 0.67 U/L
Urinary calcium, change from baseline (0.5 mg OD, Day 1): 0.01 ± 0.04 g/day
Urinary phosphorus, change from baseline (0.5 mg OD, Day 1): -0.13 ± 0.10 g/day
Urinary type IV collagen, change from baseline (0.5 mg OD, Day 1): −0.40 ± 1.08 μg/g creatinine
Urinary uric acid, change from baseline (0.5 mg OD, Day 1): 0.04 ± 0.05 g/day
Urinary β2-microglobulin, change from baseline (0.5 mg OD, Day 1): -12.4 ± 25.2 µg/L
Cystatin C, change from baseline (0.5 mg OD, Day 7): -0.067 ± 0.029 mg/L
DBP, change from baseline (0.5 mg OD, Day 7): 3.1 ± 3.8 mmHg
Hematocrit, change from baseline (0.5 mg OD, Day 7): −2.20 ± 0.95%
SBP, change from baseline (0.5 mg OD, Day 7): −5.9 ± 3.8 mmHg
Serum calcium, change from baseline (0.5 mg OD, Day 7): -0.24 ± 0.05 mg/dL
Serum phosphorus, change from baseline (0.5 mg OD, Day 7): 0.16 ± 0.40 mg/dL
Urinary NAG, change from baseline (0.5 mg OD, Day 7): −0.06 ± 0.80 U/L
Urinary calcium, change from baseline (0.5 mg OD, Day 7): 0.01 ± 0.04 g/day
Urinary phosphorus, change from baseline (0.5 mg OD, Day 7): -0.04 ± 0.13 g/day
Urinary type IV collagen, change from baseline (0.5 mg OD, Day 7): −0.21 ± 1.25 μg/g creatinine
Urinary uric acid, change from baseline (0.5 mg OD, Day 7): -0.01 ± 0.07 g/day
Urinary β2-microglobulin, change from baseline (0.5 mg OD, Day 7): -7.4 ± 27.1 µg/L
Cystatin C, change from baseline (1 mg OD, Day 1): 0.005 ± 0.077 mg/L
DBP, change from baseline (1 mg OD, Day 1): 0.4 ± 4.9 mmHg
Hematocrit, change from baseline (1 mg OD, Day 1): −1.26 ± 0.86%
SBP, change from baseline (1 mg OD, Day 1): 3.5 ± 9.6 mmHg
Serum calcium, change from baseline (1 mg OD, Day 1): -0.19 ± 0.16 mg/dL
Serum phosphorus, change from baseline (1 mg OD, Day 1): 0.57 ± 0.32 mg/dL
Urinary NAG, change from baseline (1 mg OD, Day 1): −0.33 ± 0.99 U/L
Urinary calcium, change from baseline (1 mg OD, Day 1): 0.00 ± 0.00 g/day
Urinary phosphorus, change from baseline (1 mg OD, Day 1): -0.13 ± 0.10 g/day
Urinary type IV collagen, change from baseline (1 mg OD, Day 1): −0.44 ± 0.61 μg/g creatinine
Urinary uric acid, change from baseline (1 mg OD, Day 1): 0.08 ± 0.07 g/day
Urinary β2-microglobulin, change from baseline (1 mg OD, Day 1): -8.5 ± 31.3 µg/L
Cystatin C, change from baseline (1 mg OD, Day 7): -0.061 ± 0.043 mg/L
DBP, change from baseline (1 mg OD, Day 7): −0.8 ± 6.6 mmHg
Hematocrit, change from baseline (1 mg OD, Day 7): −2.68 ± 0.89%
SBP, change from baseline (1 mg OD, Day 7): −2.4 ± 12.8 mmHg
Serum calcium, change from baseline (1 mg OD, Day 7): -0.41 ± 0.14 mg/dL
Serum phosphorus, change from baseline (1 mg OD, Day 7): 0.20 ± 0.21 mg/dL
Urinary NAG, change from baseline (1 mg OD, Day 7): 0.73 ± 0.80 U/L
Urinary calcium, change from baseline (1 mg OD, Day 7): 0.00 ± 0.00 g/day
Urinary phosphorus, change from baseline (1 mg OD, Day 7): 0.00 ± 0.13 g/day
Urinary type IV collagen, change from baseline (1 mg OD, Day 7): 0.66 ± 1.22 μg/g creatinine
Urinary uric acid, change from baseline (1 mg OD, Day 7): -0.03 ± 0.20 g/day
Urinary β2-microglobulin, change from baseline (1 mg OD, Day 7): 17.3 ± 54.9 µg/L
Cystatin C, change from baseline (2.5 mg OD, Day 1): 0.016 ± 0.060 mg/L
DBP, change from baseline (2.5 mg OD, Day 1): −4.3 ± 5.6 mmHg
Hematocrit, change from baseline (2.5 mg OD, Day 1): −0.58 ± 1.48%
SBP, change from baseline (2.5 mg OD, Day 1): −5.6 ± 9.5 mmHg
Serum calcium, change from baseline (2.5 mg OD, Day 1): -0.15 ± 0.23 mg/dL
Serum phosphorus, change from baseline (2.5 mg OD, Day 1): 0.68 ± 0.23 mg/dL
Urinary NAG, change from baseline (2.5 mg OD, Day 1): −0.68 ± 1.33 U/L
Urinary calcium, change from baseline (2.5 mg OD, Day 1): -0.01 ± 0.04 g/day
Urinary phosphorus, change from baseline (2.5 mg OD, Day 1): -0.24 ± 0.07 g/day
Urinary type IV collagen, change from baseline (2.5 mg OD, Day 1): −0.05 ± 1.13 μg/g creatinine
Urinary uric acid, change from baseline (2.5 mg OD, Day 1): -0.01 ± 0.04 g/day
Urinary β2-microglobulin, change from baseline (2.5 mg OD, Day 1): -11.0 ± 44.9 µg/L
Cystatin C, change from baseline (2.5 mg OD, Day 7): -0.064 ± 0.054 mg/L
DBP, change from baseline (2.5 mg OD, Day 7): −6.1 ± 5.6 mmHg
Hematocrit, change from baseline (2.5 mg OD, Day 7): −2.89 ± 1.81%
SBP, change from baseline (2.5 mg OD, Day 7): −8.8 ± 10.9 mmHg
Serum calcium, change from baseline (2.5 mg OD, Day 7): -0.40 ± 0.27 mg/dL
Serum phosphorus, change from baseline (2.5 mg OD, Day 7): 0.38 ± 0.29 mg/dL
Urinary NAG, change from baseline (2.5 mg OD, Day 7): −0.08 ± 1.26 U/L
Urinary calcium, change from baseline (2.5 mg OD, Day 7): 0.00 ± 0.05 g/day
Urinary phosphorus, change from baseline (2.5 mg OD, Day 7): -0.03 ± 0.17 g/day
Urinary type IV collagen, change from baseline (2.5 mg OD, Day 7): 0.21 ± 1.85 μg/g creatinine
Urinary uric acid, change from baseline (2.5 mg OD, Day 7): -0.06 ± 0.07 g/day
Urinary β2-microglobulin, change from baseline (2.5 mg OD, Day 7): 5.5 ± 44.0 µg/L
Cystatin C, change from baseline (5 mg OD, Day 1): 0.028 ± 0.042 mg/L
DBP, change from baseline (5 mg OD, Day 1): 0.6 ± 6.0 mmHg
Hematocrit, change from baseline (5 mg OD, Day 1): −0.54 ± 0.85%
SBP, change from baseline (5 mg OD, Day 1): −1.3 ± 12.5 mmHg
Serum calcium, change from baseline (5 mg OD, Day 1): -0.10 ± 0.20 mg/dL
Serum phosphorus, change from baseline (5 mg OD, Day 1): 1.08 ± 0.37 mg/dL
Urinary NAG, change from baseline (5 mg OD, Day 1): −0.81 ± 1.01 U/L
Urinary calcium, change from baseline (5 mg OD, Day 1): -0.01 ± 0.04 g/day
Urinary phosphorus, change from baseline (5 mg OD, Day 1): -0.24 ± 0.11 g/day
Urinary type IV collagen, change from baseline (5 mg OD, Day 1): 0.11 ± 0.97 μg/g creatinine
Urinary uric acid, change from baseline (5 mg OD, Day 1): 0.08 ± 0.12 g/day
Urinary β2-microglobulin, change from baseline (5 mg OD, Day 1): -1.3 ± 13.5 µg/L
Cystatin C, change from baseline (5 mg OD, Day 7): -0.027 ± 0.065 mg/L
DBP, change from baseline (5 mg OD, Day 7): −3.1 ± 6.0 mmHg
Hematocrit, change from baseline (5 mg OD, Day 7): −1.66 ± 1.99%
SBP, change from baseline (5 mg OD, Day 7): −11.3 ± 11.8 mmHg
Serum calcium, change from baseline (5 mg OD, Day 7): -0.16 ± 0.45 mg/dL
Serum phosphorus, change from baseline (5 mg OD, Day 7): 0.42 ± 0.39 mg/dL
Urinary NAG, change from baseline (5 mg OD, Day 7): −0.11 ± 1.18 U/L
Urinary calcium, change from baseline (5 mg OD, Day 7): -0.03 ± 0.05 g/day
Urinary phosphorus, change from baseline (5 mg OD, Day 7): -0.01 ± 0.14 g/day
Urinary type IV collagen, change from baseline (5 mg OD, Day 7): 0.31 ± 1.26 μg/g creatinine
Urinary uric acid, change from baseline (5 mg OD, Day 7): 0.01 ± 0.10 g/day
Urinary β2-microglobulin, change from baseline (5 mg OD, Day 7): 1.4 ± 20.3 µg/L
